{"source": "ChEMBL document CHEMBL5335784", "about": "“Discovery of a novel 1,3,4-oxadiazol-2-one-based NLRP3 inhibitor as a pharmacological agent to mitigate cardiac and metabolic complications in an experimental model of diet-induced metaflammation” (Eur J Med Chem, 2023)", "key": {"Rattus norvegicus [1]": {"system": "Rattus norvegicus", "assay": "Antiinflammatory activity against high fat diet fed-induced metaflammation Wistar rat model assessed as reduction in HFD-induced anthropometric alterations by measuring reduction in liver weight at 20 mg/kg/day, ip administered for 4 weeks", "type": "functional, organism-based", "procedure,_shortened": "(§1)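 Male Wistar rats on high-fat diet (60% kcal fat) or standard diet for 12 weeks; 20 mg/kg/day i.p. or vehicle (saline, 2% DMSO, 5% Cremophor-EL) over the last 28 days. Body weight recorded weekly. After sacrifice, abdominal, epididymal, retroperitoneal and perirenal fat, liver and heart excised and weighed. Cardiac somatic index = heart weight/body weight ×100. n=6–7 per group.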"}, "Rattus norvegicus [2]": {"system": "Rattus norvegicus", "assay": "Inhibition of ischemia/reperfusion-induced oxidative stress in ischemia/reperfusion-induced myocardial injury and standard diet fed Wistar rat model assessed as increase in cardiac SOD activity at 20 mg/kg/day, ip administered for 4 weeks followed by excised heart exposed to global ischemia for 30 mins and reperfusion for 120 mins", "type": "functional, organism-based", "procedure,_shortened": "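Same rat diet, dosing and ischemia/reperfusion protocol. LV homogenized in 50 mM Tris-HCl pH 8.2 with 1 mM DTPA and centrifuged at 20,000 x g for 20 min. Supernatant mixed with 0.2 mM pyrogallol, autoxidation followed at 420 nm for 3 min. Activity given as % pyrogallol autoxidation relative to sham; 1 U inhibits the rate by 50%.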"}, "[3]": {"assay": "Effect on Gal-3 level in standard diet fed Wistar rat plasma at 20 mg/kg/day, ip administered for 4 weeks", "type": "toxicity, organism-based", "conditions": "in vivo, 672 h", "procedure,_shortened": "(§2)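 Male Wistar rats on HFD or SD for 12 weeks received 20 mg/kg/day i.p. (saline, 2% DMSO, 5% Cremophor-EL) or vehicle for the last 28 days. Circulating IL-1β, TNF-α, BNP and Gal-3 quantified by ELISA in blood collected after sacrifice. n=6–7 per group.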"}, "Rattus norvegicus [4]": {"system": "Rattus norvegicus", "assay": "Cardioprotective activity against high fat diet fed-induced metaflammation Wistar rat model assessed as reduction in myocardial damage by measuring reduction in plasma LDH level at 20 mg/kg/day, ip administered for 4 weeks", "type": "functional, organism-based"}, "[5]": {"assay": "Cytotoxicity against human THP-1 cells assessed as reduction in cell viability measured after 72 hr by MTT assay", "type": "toxicity, cell-based", "conditions": "read-out: TC50", "procedure,_shortened": "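Undifferentiated THP-1 cells exposed to 0.1–100 μM compound for 72 h. Viability read by MTT reduction at 570 nm. TC50 from concentration–response; three experiments.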"}, "Rattus norvegicus [6]": {"system": "Rattus norvegicus", "assay": "Antiinflammatory activity against high fat diet fed-induced metaflammation Wistar rat model assessed as reduction in HFD-induced anthropometric alterations by measuring reduction in cardiac somatic index at 20 mg/kg/day, ip administered for 4 weeks", "type": "functional, organism-based", "procedure,_shortened": "as §1"}, "Rattus norvegicus [7]": {"system": "Rattus norvegicus", "assay": "Inhibition of ischemia/reperfusion-induced inflammation in ischemia/reperfusion-induced myocardial injury and standard diet fed Wistar rat model assessed as decrease in cardiac IL-1 beta level at 20 mg/kg/day, ip administered for 4 weeks followed by excised heart exposed to global ischemia for 30 mins and reperfusion for 120 mins by ELISA", "type": "functional, organism-based", "procedure,_shortened": "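Male Wistar rats on standard or 60% kcal fat diet for 12 weeks; last 28 days i.p. 20 mg/kg/day in saline with 2% DMSO and 5% Cremophor-EL, or vehicle. Hearts perfused by Langendorff with KH buffer at 12 ml/min, 37°C, then 40 min stabilization, 30 min global no-flow ischemia and 120 min reperfusion. Cytokines measured in LV tissue; n=6–7 per group.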"}, "[8]": {"assay": "Effect on glyco-metabolic profile in standard diet fed Wistar rat assessed as effect on triglyceride level in plasma at 20 mg/kg/day, ip administered for 4 weeks", "type": "toxicity, organism-based", "conditions": "in vivo, 672 h", "procedure,_shortened": "(§3)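 Rats fed HFD or SD for 12 weeks, dosed 20 mg/kg/day i.p. in saline/2% DMSO/5% Cremophor-EL during the final 28 days. Serum obtained after sacrifice by centrifuging blood at 2000 x g, 10 min, 4 °C. Glucose read by glucometer; total, HDL and LDL cholesterol and triglycerides measured with commercial kits. n=6–7 per group.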"}, "[9]": {"assay": "Effect on BNP level in standard diet fed Wistar rat plasma at 20 mg/kg/day, ip administered for 4 weeks", "type": "toxicity, organism-based", "conditions": "in vivo, 672 h", "procedure,_shortened": "as §2"}, "Rattus norvegicus [10]": {"system": "Rattus norvegicus", "assay": "Cardioprotective activity against myocardial ischemia/reperfusion injury-induced contractile impairment and standard diet fed Wistar rat model assessed as left ventricular end diastolic pressure at 20 mg/kg/day, ip administered for 4 weeks followed by excised heart exposed to global ischemia for 30 mins and reperfusion for 120 mins and measured at the end of reperfusion (reference value: 21 +/-2 mmHg)", "type": "functional"}, "[11]": {"assay": "Effect on glyco-metabolic profile in standard diet fed Wistar rat assessed as effect on HDL cholesterol level in plasma at 20 mg/kg/day, ip administered for 4 weeks", "type": "toxicity, organism-based", "conditions": "in vivo, 672 h", "procedure,_shortened": "as §3"}, "[12]": {"assay": "Effect on left ventricular end diastolic pressure in high diet fed obese Wistar rat model at 20 mg/kg/day, ip administered for 4 weeks (reference value: 6+/-0.2 mm Hg)", "type": "toxicity, organism-based", "conditions": "in vivo, 672 h"}, "[13]": {"assay": "Drug metabolism in PBS assessed as half time for compound hydrolysis to 2-(5-(2-Chlorobenzyl)-2-oxo-1,3,4-oxadiazol-3(2H)-yl)acetic acid at 100 uM at pH 7.4 by RP-HPLC analysis", "type": "ADME", "procedure,_shortened": "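Compound added from 10 mM DMSO stock to 50 mM PBS, pH 7.4, 37 °C. Sampled over 48 h and quantified by RP-HPLC (phenyl column, 226/254 nm) against external standards of ester and acid.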"}, "[14]": {"target": "NACHT, LRR and PYD domains-containing protein 3 (Homo sapiens, UniProt Q96P20)", "sequence (Q96P20 whole entry, the tested form may be a part)": "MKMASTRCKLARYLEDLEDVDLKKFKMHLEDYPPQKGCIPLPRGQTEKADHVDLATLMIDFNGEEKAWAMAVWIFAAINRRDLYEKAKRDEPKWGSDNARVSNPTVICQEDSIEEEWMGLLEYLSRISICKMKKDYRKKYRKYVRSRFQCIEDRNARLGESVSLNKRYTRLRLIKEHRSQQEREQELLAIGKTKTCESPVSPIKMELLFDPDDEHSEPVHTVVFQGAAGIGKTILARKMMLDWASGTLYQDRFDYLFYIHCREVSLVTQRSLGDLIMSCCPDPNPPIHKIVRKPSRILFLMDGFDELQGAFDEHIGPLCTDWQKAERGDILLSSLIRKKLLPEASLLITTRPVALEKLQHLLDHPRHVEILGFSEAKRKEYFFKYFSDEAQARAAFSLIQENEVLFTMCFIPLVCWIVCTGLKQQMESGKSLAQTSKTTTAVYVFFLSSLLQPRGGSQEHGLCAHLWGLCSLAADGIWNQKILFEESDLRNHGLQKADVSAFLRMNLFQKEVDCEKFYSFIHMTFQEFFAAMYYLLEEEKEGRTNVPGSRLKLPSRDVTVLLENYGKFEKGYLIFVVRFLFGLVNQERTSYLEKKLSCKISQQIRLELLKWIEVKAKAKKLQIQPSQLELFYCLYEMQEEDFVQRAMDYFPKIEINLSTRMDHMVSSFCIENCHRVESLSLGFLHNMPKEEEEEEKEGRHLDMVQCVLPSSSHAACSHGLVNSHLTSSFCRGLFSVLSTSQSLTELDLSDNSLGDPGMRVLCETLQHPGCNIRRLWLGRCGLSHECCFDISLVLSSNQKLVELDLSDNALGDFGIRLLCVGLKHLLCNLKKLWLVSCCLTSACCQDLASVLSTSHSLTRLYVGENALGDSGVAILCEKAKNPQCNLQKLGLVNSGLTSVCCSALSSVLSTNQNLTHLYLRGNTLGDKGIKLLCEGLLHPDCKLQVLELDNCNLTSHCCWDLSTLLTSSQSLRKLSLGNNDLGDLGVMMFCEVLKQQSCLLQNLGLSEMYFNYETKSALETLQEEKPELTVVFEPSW", "assay": "Inhibition of NLRP3-dependent pyroptosis in PMA-differentiated human THP-1 cells assessed as inhibition of LPS/MSU-induced cell death at 10 uM by LDH assay", "type": "cell-based"}, "Rattus norvegicus [15]": {"system": "Rattus norvegicus", "assay": "Cardioprotective activity against ischemia/reperfusion-induced myocardial injury and high diet fed obese Wistar rat model assessed as decrease in LDH activity in coronary effluents at 20 mg/kg/day, ip administered for 4 weeks followed by excised heart exposed to global ischemia for 30 mins and reperfusion for 120 mins and measured during first 20 mins of reperfusion by spectrophotometric analysis", "type": "functional, organism-based", "procedure,_shortened": "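HFD or SD rats, dosed 20 mg/kg/day i.p. for the final 28 days, anaesthetised with ethyl carbamate (2 g/kg i.p.). Hearts Langendorff-perfused with Krebs–Henseleit buffer (pH 7.4, 37 °C, 12 ml/min); 40 min stabilization, 30 min global no-flow ischemia, 120 min reperfusion. Coronary effluent collected on ice before ischemia and at 10, 20, 30 min reperfusion; LDH activity by McQueen method. n=6–7.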"}, "Rattus norvegicus [16]": {"system": "Rattus norvegicus", "assay": "Antiinflammatory activity against high fat diet fed-induced metaflammation Wistar rat model assessed as reduction in HFD-induced anthropometric alterations by measuring reduction in abdominal fat deposition at 20 mg/kg/day, ip administered for 4 weeks", "type": "functional, organism-based", "procedure,_shortened": "as §1"}, "[17]": {"assay": "Effect on developed LVP recovery in standard diet fed Wistar rat model at 20 mg/kg/day, ip administered for 4 weeks (reference value: 69 +/-4 mmHg)", "type": "toxicity, organism-based", "conditions": "in vivo, 672 h"}, "Rattus norvegicus [18]": {"system": "Rattus norvegicus", "assay": "Antiinflammatory activity against high fat diet fed-induced metaflammation Wistar rat model assessed as reduction in HFD-induced anthropometric alterations by measuring reduction in perirenal fat deposition at 20 mg/kg/day, ip administered for 4 weeks", "type": "functional, organism-based", "procedure,_shortened": "as §1"}, "[19]": {"assay": "Effect on developed LVP recovery in high diet fed obese Wistar rat model at 20 mg/kg/day, ip administered for 4 weeks (reference value: 54 +/-6 mmHg)", "type": "toxicity, organism-based", "conditions": "in vivo, 672 h"}, "[20]": {"assay": "Effect on IL-1 beta level in standard diet fed Wistar rat serum at 20 mg/kg/day, ip administered for 4 weeks by ELISA", "type": "toxicity, organism-based", "conditions": "in vivo, 672 h", "procedure,_shortened": "as §2"}, "[21]": {"assay": "Stability of the compound in saline solution containing 2% DMSO and 5% Cremophor-EL measured at 25 degC for more than 7 days by RP-HPLC analysis", "type": "physicochemical", "conditions": "buffer, 168 h; time 7 day", "procedure,_shortened": "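A 2 mg/mL solution in saline with 2% DMSO and 5% Cremophor-EL was kept at 4 °C or 25 °C for 7 days and analysed daily by RP-HPLC at 226/254 nm.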"}}, "note": "The source made the active and inactive calls. The rule behind the calls is not given here.", "data": [{"smiles": "CCOC(=O)Cn1nc(Cc2ccccc2Cl)oc1=O", "values": [{"measurement": "Activity", "setting": "Rattus norvegicus [1]", "value": "Active"}, {"measurement": "inhibition", "setting": "Rattus norvegicus [2]", "value": "Active"}, {"measurement": "Activity", "setting": "[3]", "value": "Non-Toxic"}, {"measurement": "Activity", "setting": "Rattus norvegicus [4]", "value": "Active"}, {"measurement": "CC50 at 72 h", "setting": "[5]", "value": 76.5, "unit": "µM"}, {"measurement": "Activity", "setting": "Rattus norvegicus [6]", "value": "Active"}, {"measurement": "inhibition", "setting": "Rattus norvegicus [7]", "value": "Active"}, {"measurement": "Activity", "setting": "[8]", "value": "Non-Toxic"}, {"measurement": "Activity", "setting": "[9]", "value": "Non-Toxic"}, {"measurement": "Activity", "setting": "Rattus norvegicus [10]", "value": 13, "unit": "mmHg"}, {"measurement": "Activity", "setting": "[11]", "value": "Non-Toxic"}, {"measurement": "Activity", "setting": "[12]", "value": 4, "unit": "mmHg"}, {"measurement": "half-life at 100 µM", "setting": "[13]", "value": "> 48", "unit": "h"}, {"measurement": "inhibition", "setting": "[14]", "value": 61.6, "unit": "%"}, {"measurement": "Activity", "setting": "Rattus norvegicus [15]", "value": "Active"}, {"measurement": "Activity", "setting": "Rattus norvegicus [16]", "value": "Active"}, {"measurement": "Activity", "setting": "[17]", "value": 65, "unit": "mmHg"}, {"measurement": "Activity", "setting": "Rattus norvegicus [18]", "value": "Active"}, {"measurement": "Activity", "setting": "[19]", "value": 64, "unit": "mmHg"}, {"measurement": "Activity", "setting": "[20]", "value": "Non-Toxic"}, {"measurement": "Stability", "setting": "[21]", "value": "Stable"}]}]}
